Data from ChEMBL document CHEMBL1132324, “Structure-activity relationships in 1,4-benzodioxan-related compounds. 6. Role of the dioxane unit on selectivity for alpha(1)-adrenoreceptor subtypes” (J Med Chem, 1999).

Experiments:
[1] = biological target: T1, Alpha-1D adrenergic receptor (Homo sapiens) (UniProt P25100); assay: The binding affinity was evaluated on cloned human Alpha-1D adrenergic receptor expressed in chinese hamster ovary(CHO) cells by using [3H]-prazosin as radioligand.; format: cell-based
T1 sequence (whole entry): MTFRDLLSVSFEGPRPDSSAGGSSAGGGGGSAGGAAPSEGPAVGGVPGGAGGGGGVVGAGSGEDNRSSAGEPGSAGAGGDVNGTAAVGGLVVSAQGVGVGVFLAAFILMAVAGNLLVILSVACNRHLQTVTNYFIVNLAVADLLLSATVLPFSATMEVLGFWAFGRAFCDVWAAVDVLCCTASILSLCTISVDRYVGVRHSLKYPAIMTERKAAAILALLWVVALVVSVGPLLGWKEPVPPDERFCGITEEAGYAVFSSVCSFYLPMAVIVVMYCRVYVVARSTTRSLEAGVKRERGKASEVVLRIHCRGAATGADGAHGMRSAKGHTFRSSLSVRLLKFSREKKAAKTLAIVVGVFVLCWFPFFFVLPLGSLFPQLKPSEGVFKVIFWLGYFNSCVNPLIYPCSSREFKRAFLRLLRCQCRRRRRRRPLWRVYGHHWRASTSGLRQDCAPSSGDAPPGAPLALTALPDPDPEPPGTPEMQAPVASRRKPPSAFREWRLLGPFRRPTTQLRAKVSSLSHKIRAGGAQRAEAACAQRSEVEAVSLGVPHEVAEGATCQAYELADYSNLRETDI
Method in brief: (§1)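 Membranes (30 μg protein) from CHO cells stably expressing each human α1 subtype, in 50 mM Tris-HCl pH 7.4. Incubated with 0.1–0.4 nM [3H]prazosin for 30 min at 25 °C, competitor 1 pM–10 μM. Nonspecific binding with 10 μM phentolamine. Ki by Cheng-Prusoff. 2–3 experiments in triplicate.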

[2] = biological target: T2, Alpha-1A adrenergic receptor (Rattus norvegicus) (UniProt P43140); assay: Antagonist affinity was expressed as apparent pKb at Alpha-1A adrenergic receptor on isolated rat prostatic vas deferens (alpha1A).; format: functional, tissue-based
T2 sequence (whole entry): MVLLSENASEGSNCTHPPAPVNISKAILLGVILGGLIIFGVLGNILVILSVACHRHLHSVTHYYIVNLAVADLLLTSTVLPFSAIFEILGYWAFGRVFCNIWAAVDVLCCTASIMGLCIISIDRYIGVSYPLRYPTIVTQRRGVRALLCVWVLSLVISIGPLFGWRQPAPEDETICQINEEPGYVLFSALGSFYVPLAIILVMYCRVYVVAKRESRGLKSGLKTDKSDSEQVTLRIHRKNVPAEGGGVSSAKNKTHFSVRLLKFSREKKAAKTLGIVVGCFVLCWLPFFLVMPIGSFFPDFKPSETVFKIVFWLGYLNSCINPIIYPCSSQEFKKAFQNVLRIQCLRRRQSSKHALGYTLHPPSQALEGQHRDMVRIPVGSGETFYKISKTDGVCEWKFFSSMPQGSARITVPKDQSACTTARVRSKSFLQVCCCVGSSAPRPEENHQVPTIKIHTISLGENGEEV
Method in brief: (§2)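 Rat prostatic vas deferens in Tyrode with 0.1 μM cocaine. Equilibrated 60 min, primed twice with 10 μM noradrenaline, then a control cumulative (–)-noradrenaline curve recorded isometrically. Antagonist equilibrated 30 min before a repeat curve. Apparent pKb = log(DR−1) − log[B], with DR as the ratio of agonist EC50 with/without antagonist. 2–3 antagonist concentrations, each tested four times.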

[3] = test system: Alpha-1B adrenergic receptor (Cavia porcellus); assay: Antagonist affinity was expressed as apparent pKb at Alpha-1B adrenergic receptor on isolated Guinea pig spleen (Alpha-1B)
[4] = biological target: T3, Adrenergic receptor alpha-2 (Rattus norvegicus) (UniProt P22086+P19328+P22909); assay: The binding affinity was evaluated on Alpha-2 adrenergic receptor expressed in rat cortex by using [3H]rauwolscine as radioligand.
Method in brief: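 Male Sprague-Dawley rat cerebral cortex membranes, washed in Tris-HCl pH 7.4 and resuspended with 10 μM pargyline and 0.1% ascorbic acid. Incubated 30 min at 25 °C with 0.5–1.5 nM [3H]rauwolscine. Nonspecific binding with 10 μM phentolamine. Filtration on PEI-treated filters. Ki by Cheng-Prusoff. 2–3 experiments in triplicate.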

[5] = biological target: T3, Adrenergic receptor alpha-2 (Rattus norvegicus); assay: The binding affinity was evaluated on alpha-2 adrenergic receptor expressed in rat cortex by using [3H]rauwolscine as radioligand.
Method in brief: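 Male Sprague-Dawley rat cerebral cortex membranes, washed in Tris-HCl pH 7.4 and held in buffer with 10 μM pargiline and 0.1% ascorbic acid. Incubated 30 min at 25 °C with 0.5-1.5 nM [3H]rauwolscine; nonspecific binding with 10 μM phentolamine. Filtration, scintillation counting. Ki from Cheng-Prusoff; 2-3 experiments in triplicate.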

[6] = biological target: T1, Alpha-1D adrenergic receptor (Homo sapiens); assay: The binding affinity was evaluated on cloned human alpha-1D adrenergic receptor expressed in chinese hamster ovary(CHO) cells by using [3H]prazosin as radioligand.; format: cell-based; method in brief: as §1
[7] = biological target: T2, Alpha-1A adrenergic receptor (Rattus norvegicus); assay: Antagonist affinity was expressed as apparent pKb at alpha-1 adrenoceptors on isolated rat prostatic vas deferens (Alpha-1A adrenergic receptor).; format: functional, tissue-based; method in brief: as §2
[8] = biological target: T4, Alpha-1D adrenergic receptor (Rattus norvegicus) (UniProt P23944); assay: Antagonist affinity was expressed as apparent pKb at alpha-1D adrenergic receptor on isolated rat thoracic aorta (Alpha-1D adrenergic receptor); format: functional, tissue-based
T4 sequence (whole entry): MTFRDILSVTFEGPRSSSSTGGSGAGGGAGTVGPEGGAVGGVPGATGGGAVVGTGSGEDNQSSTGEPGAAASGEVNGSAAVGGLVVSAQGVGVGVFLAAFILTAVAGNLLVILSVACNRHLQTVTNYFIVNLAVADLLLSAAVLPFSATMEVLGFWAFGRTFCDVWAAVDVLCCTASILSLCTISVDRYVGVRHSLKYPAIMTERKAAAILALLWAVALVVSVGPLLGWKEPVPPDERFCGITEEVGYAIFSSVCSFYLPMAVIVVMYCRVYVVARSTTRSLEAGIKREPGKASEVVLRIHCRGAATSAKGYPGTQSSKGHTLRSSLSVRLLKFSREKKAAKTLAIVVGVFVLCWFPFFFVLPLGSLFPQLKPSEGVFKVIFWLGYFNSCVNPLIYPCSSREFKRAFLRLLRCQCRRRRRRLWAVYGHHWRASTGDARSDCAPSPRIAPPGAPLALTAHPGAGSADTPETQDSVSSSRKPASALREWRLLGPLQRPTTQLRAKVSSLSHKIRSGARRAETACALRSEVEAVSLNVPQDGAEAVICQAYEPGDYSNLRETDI
Method in brief: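 Helicoidal strips of rat thoracic aorta at 1 g tension, with 0.1 μM cocaine and 1 μM propranolol. After ≥1 h equilibration, cumulative (–)-noradrenaline curves at 30-min intervals; the third served as control. Antagonist equilibrated 30 min before the fourth curve. Apparent pKb from log(DR−1) − log[B], 2–3 antagonist concentrations, each tested four times.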

[9] = test system: Alpha-1B adrenergic receptor (Cavia porcellus); assay: Antagonist affinity was expressed as apparent pKb at alpha-1B adrenergic receptor on isolated Guinea pig spleen (Alpha-1B adrenergic receptor)

Structure (SMILES)	pKi [1]	pKb [2]	pKb [3]	pKi [4]	pKi [5]	pKi [6]	pKb [7]	pKb [8]	pKb [9]
COc1cccc(OC)c1OCCNCCOc1ccccc1OCc1ccccc1	10.2	8.39	7.87						
COc1cccc(OC)c1OCCNCC1Oc2ccccc2CC1c1ccccc1 (stereo in doubt; 7)	7.28	7.36	5.54	< 6					
COc1cccc(OC)c1OCCNCC1C(=O)c2ccccc2OC1c1ccccc1 (configuration not stated)					< 6	7.93	7.88	6.98	6.05
